Measurements published in article PMC3162150 (Cancer Chemotherapy and Pharmacology, 2011).
“And” between values parts separate entries of the source, which are not always exact repeats. Equal values may be shown once. Read-outs that look alike come from different tables or passages of the source.

How the values were obtained:
[1] = 12-lead ECG monitoring during the core phase
[2] = assay type: in vivo, human; details: for AUC0–∞ ratio (90% CI), panobinostat + ketoconazole / panobinostat alone / C max ratio (90% CI), panobinostat + ketoconazole / panobinostat alone: geometric mean ratio; for CL/F: geometric mean
[3] = assay type: in vivo, human
In short: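 Patients took 20 mg of the oral test compound each Monday, Wednesday and Friday from day 15 (extension phase) until disease progression or withdrawal. Before that, in cycle 1, they had single 20 mg doses on day 1 and day 8; the day 8 dose followed a CYP3A inhibitor given at 400 mg once daily on days 5–9. Laboratory assessments were done weekly during the extension.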

[4] = cited from earlier work
[5] = cited from earlier work; remark: listed apart in the source
[6] = Adverse events and laboratory safety assessment; assay type: in vivo, human
CYP3A = test: Estimate of fraction of panobinostat cleared by CYP3A from AUC ratio; assay type: in vivo, human
[7] = tested on: human cytochrome P450 CYP3A4; details: in vitro; minor involvement of CYP2D6 and CYP2C19; no reference given; cited from earlier work
[8] = period 1 (panobinostat only), N = 14
[9] = period 3 (concomitant panobinostat and ketoconazole), N = 14
[10] = 20 mg panobinostat, ketoconazole 400 mg
[11] = 20 mg panobinostat, ketoconazole 400 mg, listed as panobinostat
[12] = ref personal communication Margaret M Woo, Novartis
[13] = extension phase, panobinostat 20 mg MWF, 13 patients
[14] = period 2 (ketoconazole only), N = 14

For `Cc1[nH]c2ccccc2c1CCNCc1ccc(/C=C/C(=O)NO)cc1` [Panobinostat], the “mean QTc increase at any moment compared with baseline” value ([1]; core phase (15 days; panobinostat 20 mg days 1 and 8, ketoconazole days 5–9)) was “below 5%”, the “increases in QTc ≥ 60 ms compared with baseline” value ([1]; core phase, all three periods) was “No increases” and the Ectopic activity [1, 8] was 2 (14%) patients (%). The “New QTcB >450 ms” value [1, 8] was 3 (21%) patients (%), the “QTcB increase >60 ms” value [1, 8] was 0 patients (%) and the ST segment depression [1, 8] was 0 patients (%). For the same compound, the Sinus bradycardia [1, 8] was 0 patients (%), the Sinus tachycardia [1, 8] was 0 patients (%) and the T wave changes [1, 8] was 2 (14%) patients (%). For the same compound, the “patients with other transient ECG abnormalities” value [1, 8] was 21%, the Ectopic activity [1, 9] was 2 (14%) patients (%) and the “New QTcB >450 ms” value [1, 9] was 2 (14%) patients (%). For the same compound, the “QTcB increase >60 ms” value [1, 9] was 0 patients (%), the ST segment depression [1, 9] was 2 (14%) patients (%) and the Sinus bradycardia [1, 9] was 0 patients (%). The Sinus tachycardia [1, 9] was 2 (14%) patients (%), the T wave changes [1, 9] was 2 (14%) patients (%) and the “patients with other transient ECG abnormalities” value [1, 9] was 43%. The “change in T max or half-life in the presence of ketoconazole” value [2, 10] was “No substantial change”, the “residual panobinostat in plasma prior to the day 8 dose” value ([2]; after 20 mg dose on day 1, LLOQ 0.5 ng/ml) was “No residual panobinostat was detectable” and the “AUC0–∞ ratio (90% CI), panobinostat + ketoconazole / panobinostat alone” value [2, 10] was 1.8 (1.5–2.2). The “C max ratio (90% CI), panobinostat + ketoconazole / panobinostat alone” value [2, 10] was 1.6 (1.2–2.2), the “AUC0–∞ ratio (90% CI), panobinostat + ketoconazole / panobinostat alone” value [2, 11] was 1.8 and the “C max ratio (90% CI), panobinostat + ketoconazole / panobinostat alone” value [2, 11] was 1.6. The Tmax ([2]; human, plasma, oral, 20 mg) was 1 h, the half-life ([2]; human, plasma, oral, 20 mg) was 14 h and the AUC(0-inf) ([2]; human, plasma, po, 20 mg) was 133 ng·h/mL. The Cmax ([2]; human, plasma, po, 20 mg) was 18.5 ng/mL, the “T max difference, panobinostat + ketoconazole vs panobinostat alone” value ([2]; median (minimum and maximum difference)) was 0.0 (−2.5 to 3.0) h and the CL/F ([2]; panobinostat 20 mg + ketoconazole 400 mg) was 90.6 L/h. The CL/F ([2]; panobinostat 20 mg alone) was 150.3 L/h, the “Fractional excretion of phosphate” value ([3]; Subj nr 00005, day 54, extension phase) was 5.3 (day 54) % and the “Fractional excretion of phosphate” value ([3]; Subj nr 00005, day 61, extension phase) was 3.2 (day 61) %. The “Fractional excretion of phosphate” value ([3]; Subj nr 00007, day 70, extension phase) was 19.4 (day 70) %, the “Fractional excretion of phosphate” value ([3]; Subj nr 00007, day 77, extension phase) was 19.0 (day 77) % and the “Fractional excretion of phosphate” value ([3]; Subj nr 00010, day 36, extension phase) was 2.7 (day 36) %. For the same compound, the “Fractional excretion of phosphate” value ([3]; Subj nr 00010, day 43, extension phase) was 8.9 (day 43) %, the dose-limiting thrombocytopenia ([4]; patients with Hodgkin's lymphoma, dose escalation, of 13 patients) was “four” and the “grade 3/4 thrombocytopenia” value ([4]; patients with Hodgkin's lymphoma, dose escalation) was 10 out of 13. The “inter-individual variability in pharmacokinetics” value [5, 12] was 60%, the “intra-individual variability in pharmacokinetics” value [5, 12] was 30% and the “dose dependence of C max and AUC” value ([5]; two dose-escalation trials, dose between 20 and <60 mg) was “increase linearly with the dose”. For the same compound, the “adverse events categorized as grade 1” value ([6]; core phase) was 42.9 % of all events, the “adverse events categorized as grade 2” value ([6]; core phase) was 35.7 % of all events and the “anorexia, regardless of relationship to study drug” value ([6]; core phase, N = 14) was 4 patients. For the same compound, the “diarrhea, regardless of relationship to study drug” value ([6]; core phase, N = 14) was 5 patients, the “fatigue, regardless of relationship to study drug” value ([6]; core phase, N = 14) was 2 patients and the “hypophosphatemia, regardless of relationship to study drug” value ([6]; core phase, N = 14) was 3 patients. For the same compound, the “myalgia, regardless of relationship to study drug” value ([6]; core phase, N = 14) was 3 patients, the “nausea, regardless of relationship to study drug” value ([6]; core phase, N = 14) was 3 patients and the “vomiting, regardless of relationship to study drug” value ([6]; core phase, N = 14) was 4 patients. For the same compound, the “asymptomatic hypophosphatemia of grade ≥ 2” value ([6]; during the trial, nine out of fourteen patients) was 64%, the “anorexia, regardless of relationship to study drug” value [6, 13] was 7 patients and the “diarrhea, regardless of relationship to study drug” value [6, 13] was 8 patients. For the same compound, the “fatigue, regardless of relationship to study drug” value [6, 13] was 7 patients, the “hypophosphatemia, regardless of relationship to study drug” value [6, 13] was 9 patients and the “vomiting, regardless of relationship to study drug” value [6, 13] was 8 patients. The “nausea, regardless of relationship to study drug” value ([6]; extension phase, single-agent panobinostat 20 mg oral MWF, 13 patients) was 10 patients, the neutropenia ([6]; panobinostat administered for a prolonged period (extension phase)) was 2 patients and the “contribution of CYP pathways to the overall metabolism” value (CYP3A; from fmCYP3A estimate) was < 50%. For the same compound, the “fmCYP3A (fraction of panobinostat cleared by CYP3A)” value (CYP3A; in vivo) was 0.4 and the “share of oxidative metabolism mediated by CYP3A4” value [7] was 70–98%.

In the case of `CC(=O)N1CCN(c2ccc(OCC3COC(Cn4ccnc4)(c4ccc(Cl)cc4Cl)O3)cc2)CC1` (stereo not drawn) [ketoconazole, reference compound], the Ectopic activity [1, 14] is reported as 1 (7%) patients (%), the “New QTcB >450 ms” value [1, 14] is reported as 2 (14%) patients (%) and the Sinus tachycardia [1, 14] is reported as 0 patients (%). For the same compound, the T wave changes [1, 14] was 1 (7%) patients (%), the “patients with other transient ECG abnormalities” value [1, 14] was 21% and the “QTcB increase >30 ms” value ([1]; period 2 (ketoconazole only, day 5 until day 8), N = 14) was 3 patients (%) and 3 (21%) patients (%).

For `O=C(CCCCCCC(=O)Nc1ccccc1)NO` [vorinostat, reference compound], the “asymptomatic hypophosphatemia reported with single agent” value ([4]; review of toxicities of HDAC inhibitors) is listed as 5%.
